Results from ChEMBL document CHEMBL1155526, “Discovery of a potent, orally active 11beta-hydroxysteroid dehydrogenase type 1 inhibitor for clinical study: identification of (S)-2-((1S,2S,4R)-bicyclo[2.2.1]heptan-2-ylamino)-5-isopropyl-5-methylthiazol-4(5H)-one (AMG 221)” (J Med Chem, 2010).
Calls of active or inactive are those of the source. No cut-off for these calls is given here.

Columns and labels:
[1] = Bioavailability in Sprague-Dawley rat at 2 mg/kg, iv or 10 mg/kg, po; conditions: in vivo
[2] = Bioavailability in Beagle dog at 3 mg/kg, iv or 10 mg/kg, po; conditions: in vivo
[3] = Clearance in cynomolgus monkey at 2 mg/kg, iv or 10 mg/kg, po; conditions: in vivo
Mus musculus [4] = experiment: Antidiabetic activity in diet-induced obese mouse assessed as mild improvement of glucose tolerance at 25 to 50 mg/kg, po BID for 13 days measured on day 14 after 12 hrs of fasting by glucose tolerance test
Cytochrome P450 2D6 = Cytochrome P450 2D6 (Homo sapiens, UniProt P10635); experiment: Inhibition of CYP2D6; type: ADME
[5] = Volume of distribution at steady state in Beagle dog at 3 mg/kg, iv or 10 mg/kg, po; conditions: in vivo, read-out: Vdss
[6] = Clearance in Sprague-Dawley rat at 2 mg/kg, iv or 10 mg/kg, po; conditions: in vivo
Mus musculus [7] = experiment: Ex vivo inhibition of 11beta-HSD1 in high fat diet-fed C57BL/6 mouse inguinal fat at 15 mg/kg, po measured at 8 hrs by ELISA; type: functional; conditions: C57BL/6, 8 h
[8] = target: T1, 11-beta-hydroxysteroid dehydrogenase type 2 (Homo sapiens, UniProt P80365); experiment: Inhibition of 11beta-HSD2
T1 sequence (P80365 whole entry): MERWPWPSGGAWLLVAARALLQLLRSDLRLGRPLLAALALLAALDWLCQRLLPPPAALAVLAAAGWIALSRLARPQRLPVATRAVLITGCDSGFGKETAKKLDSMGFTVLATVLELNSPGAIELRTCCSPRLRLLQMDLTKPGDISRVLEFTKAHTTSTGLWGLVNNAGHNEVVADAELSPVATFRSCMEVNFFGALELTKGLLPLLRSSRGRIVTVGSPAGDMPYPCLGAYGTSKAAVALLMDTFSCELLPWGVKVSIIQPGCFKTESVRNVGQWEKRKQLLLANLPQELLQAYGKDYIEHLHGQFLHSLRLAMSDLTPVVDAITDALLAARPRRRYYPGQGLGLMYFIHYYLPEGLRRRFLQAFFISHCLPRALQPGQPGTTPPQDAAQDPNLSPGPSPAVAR

[9] = Volume of distribution at steady state in cynomolgus monkey at 2 mg/kg, iv or 10 mg/kg, po; conditions: in vivo, read-out: Vdss
Mus musculus [10] = experiment: Ex vivo inhibition of 11beta-HSD1 in high fat diet-fed C57BL/6 mouse inguinal fat at 50 mg/kg, po measured at 8 hrs by ELISA; type: functional; conditions: C57BL/6, 8 h
Mus musculus [11] = experiment: Antiobesity activity in po dosed diet-induced obese mouse assessed as decrease in body weight administered via gavage BID for 13 days measured after day 13; type: functional, organism-based
Summary of the method: (§1)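 Male C57BL/6 mice on high-fat diet from 3 weeks of age for 12 weeks (DIO), grouped n = 11-12 by pretreatment glucose and body weight. Oral gavage 25 or 50 mg/kg b.i.d. (half dose morning, half afternoon) or vehicle (0.1% Tween-80, 0.5% CMC in water) for 13-14 days. Fed blood glucose by glucose meter, plasma insulin by radioimmunoassay, body weight at study end.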

[12] = Terminal half life in Beagle dog at 3 mg/kg, iv or 10 mg/kg, po; conditions: in vivo, read-out: beta t1/2 (converted)
[13] = Volume of distribution at steady state in CD1 mouse at 5 mg/kg, iv or 30 mg/kg, po; type: ADME, organism-based; conditions: in vivo, read-out: Vdss
Summary of the method: (§2)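 iv: mouse 5, rat 2, dog 3, monkey 2 mg/kg in 10% dimethylacetamide/23% water/67% PEG 400. po: mouse 30, rat 10, monkey 10 mg/kg in 0.1% Tween-80/0.5% CMC in water; dog 10 mg/kg in the iv vehicle. Plasma sampled at various time points for drug levels. Half-life is terminal.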

Cytochrome P450 1A2 = target: T2, Cytochrome P450 1A2 (Homo sapiens, UniProt P05177); experiment: Inhibition of CYP1A2; type: ADME
T2 sequence (P05177 whole entry): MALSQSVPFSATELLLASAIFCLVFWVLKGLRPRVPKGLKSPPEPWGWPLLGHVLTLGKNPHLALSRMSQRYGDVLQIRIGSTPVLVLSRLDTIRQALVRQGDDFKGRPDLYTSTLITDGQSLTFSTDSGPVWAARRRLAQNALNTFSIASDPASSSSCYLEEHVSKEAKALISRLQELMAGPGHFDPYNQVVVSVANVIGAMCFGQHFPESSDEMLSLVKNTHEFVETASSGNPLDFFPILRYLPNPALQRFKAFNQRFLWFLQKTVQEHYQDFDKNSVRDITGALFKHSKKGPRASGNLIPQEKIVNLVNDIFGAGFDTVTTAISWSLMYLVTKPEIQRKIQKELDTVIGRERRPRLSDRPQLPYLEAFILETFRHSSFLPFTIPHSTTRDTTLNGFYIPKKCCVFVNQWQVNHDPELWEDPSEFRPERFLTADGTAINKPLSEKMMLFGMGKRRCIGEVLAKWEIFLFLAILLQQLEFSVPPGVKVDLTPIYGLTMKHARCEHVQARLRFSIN

[14] = Metabolic stability in liver microsomes; type: ADME, Microsome
Mus musculus [15] = experiment: Ex vivo inhibition of 11beta-HSD1 in high fat diet-fed C57BL/6 mouse inguinal fat at 5 mg/kg, po measured at 4 hrs by ELISA; type: functional; conditions: C57BL/6, 4 h
Cytochrome P450 2C9 = Cytochrome P450 2C9 (Homo sapiens, UniProt P11712); experiment: Inhibition of CYP2C9; type: ADME
Mus musculus [16] = experiment: Ex vivo inhibition of 11beta-HSD1 in high fat diet-fed C57BL/6 mouse inguinal fat at 5 mg/kg, po measured at 8 hrs by ELISA; type: functional; conditions: C57BL/6, 8 h
Mus musculus [17] = experiment: Ex vivo inhibition of 11beta-HSD1 in high fat diet-fed C57BL/6 mouse inguinal fat at 50 mg/kg, po measured at 4 hrs by ELISA; type: functional; conditions: C57BL/6, 4 h
[18] = Clearance in CD1 mouse at 5 mg/kg, iv or 30 mg/kg, po; type: ADME, organism-based; conditions: in vivo
Summary of the method: as §2

Mus musculus [19] = experiment: Antidiabetic activity in diet-induced obese mouse assessed as decrease in plasma insulin level at 25 to 50 mg/kg, po administered via gavage BID for 13 days measured after day 13 by glucose tolerance test; type: functional, organism-based
Summary of the method: as §1

[20] = Clearance in Beagle dog at 3 mg/kg, iv or 10 mg/kg, po; conditions: in vivo
Glucocorticoid receptor = target: T3, Glucocorticoid receptor (Homo sapiens, UniProt P04150); experiment: Inhibition of glucocorticoid receptor
T3 sequence (P04150 whole entry): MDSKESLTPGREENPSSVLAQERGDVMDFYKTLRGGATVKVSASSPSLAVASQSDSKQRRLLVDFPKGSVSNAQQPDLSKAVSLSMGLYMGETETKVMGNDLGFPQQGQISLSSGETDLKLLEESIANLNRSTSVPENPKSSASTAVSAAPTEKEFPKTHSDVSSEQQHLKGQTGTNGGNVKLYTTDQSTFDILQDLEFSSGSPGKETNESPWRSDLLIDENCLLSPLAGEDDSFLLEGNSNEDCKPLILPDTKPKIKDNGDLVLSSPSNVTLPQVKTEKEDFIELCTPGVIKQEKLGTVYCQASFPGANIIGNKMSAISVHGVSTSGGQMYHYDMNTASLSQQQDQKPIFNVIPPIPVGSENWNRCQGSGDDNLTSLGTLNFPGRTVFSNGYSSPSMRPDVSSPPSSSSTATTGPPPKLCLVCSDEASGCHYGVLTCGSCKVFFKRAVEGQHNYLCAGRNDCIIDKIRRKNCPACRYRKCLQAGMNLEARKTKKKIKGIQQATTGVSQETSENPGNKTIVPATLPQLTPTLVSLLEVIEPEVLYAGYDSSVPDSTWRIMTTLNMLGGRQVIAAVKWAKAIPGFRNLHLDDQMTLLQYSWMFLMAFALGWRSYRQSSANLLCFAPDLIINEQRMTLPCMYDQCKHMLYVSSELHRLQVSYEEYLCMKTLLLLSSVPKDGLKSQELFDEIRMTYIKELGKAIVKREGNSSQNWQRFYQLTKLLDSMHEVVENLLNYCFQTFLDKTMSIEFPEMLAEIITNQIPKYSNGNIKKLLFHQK

[21] = Bioavailability in CD1 mouse at 5 mg/kg, iv or 30 mg/kg, po; type: ADME, organism-based; conditions: in vivo
Summary of the method: as §2

Cytochrome P450 2C19 = Cytochrome P450 2C19 (Homo sapiens, UniProt P33261); experiment: Inhibition of CYP2C19; type: ADME
Mus musculus [22] = experiment: Ex vivo inhibition of 11beta-HSD1 in high fat diet-fed C57BL/6 mouse inguinal fat at 15 mg/kg, po measured at 4 hrs by ELISA; type: functional; conditions: C57BL/6, 4 h
Mus musculus [23] = experiment: Antidiabetic activity in diet-induced obese mouse assessed as decrease in fed blood glucose level at 25 to 50 mg/kg, po administered via gavage BID for 13 days measured after day 13 by glucose tolerance test; type: functional, organism-based
Summary of the method: as §1

Cytochrome P450 3A4 = Cytochrome P450 3A4 (Homo sapiens, UniProt P08684); experiment: Inhibition of CYP3A4; type: ADME
[24] = Bioavailability in cynomolgus monkey at 2 mg/kg, iv or 10 mg/kg, po; conditions: in vivo
[25] = Terminal half life in CD1 mouse at 5 mg/kg, iv or 30 mg/kg, po; type: ADME, organism-based; conditions: in vivo, read-out: beta t1/2 (converted)
Summary of the method: as §2

[26] = Terminal half life in cynomolgus monkey at 2 mg/kg, iv or 10 mg/kg, po; conditions: in vivo, read-out: beta t1/2 (converted)
[27] = Terminal half life in Sprague-Dawley rat at 2 mg/kg, iv or 10 mg/kg, po; conditions: in vivo, read-out: beta t1/2 (converted)
Mus musculus [28] = experiment: Antidiabetic activity in diet-induced obese mouse assessed as improvement of glucose tolerance at 5 mg/kg, QD for 13 days measured on day 14 after 12 hrs of fasting by glucose tolerance test
Mus musculus [29] = experiment: Antiobesity activity in diet-induced obese mouse assessed as decrease in body weight at 5 mg/kg administered QD via high fat-diet for 13 days measured after day 13; type: functional, organism-based; design: dose 5 mg/kg
Summary of the method: (§3)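 DIO male C57BL/6 mice (12 weeks high-fat diet), n = 11-12 per group. Rosiglitazone given in the high-fat chow at ~5 mg/kg/day for 13 or 14 days. Fed blood glucose by glucose meter and plasma insulin by radioimmunoassay before and at end of treatment. Body weight taken at end of treatment.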

Mus musculus [30] = experiment: Antidiabetic activity in diet-induced obese mouse assessed as decrease in fed blood glucose level at 5 mg/kg administered QD via high fat-diet for 13 days measured after day 13 by glucose tolerance test; type: functional, organism-based; design: dose 5 mg/kg
Summary of the method: as §3

Mus musculus [31] = experiment: Antidiabetic activity in diet-induced obese mouse assessed as decrease in plasma insulin level at 5 mg/kg administered QD via high fat-diet for 13 days measured after day 13 by glucose tolerance test; type: functional, organism-based; design: dose 5 mg/kg
Summary of the method: as §3

Rattus norvegicus [32] = experiment: Metabolic epimerization in Sprague-Dawley rat assessed as formation of [R]-2-((1S,2S,4R)-bicyclo[2.2.1]heptan-2-ylamino)-5-5iospropylthiazol-4(5H)-one at 10 mg/kg, po up to 24 hrs by LC-MS/MS analysis; type: ADME, organism-based; design: dose 10 mg/kg, route oral; conditions: in vivo
Summary of the method: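 Sprague-Dawley rats (n = 2/group) dosed orally at 10 mg/kg. Plasma taken predose and at intervals up to 24 h. Diastereomers separated by HPLC, quantified by positive-ion ESI MS/MS with single ion monitoring. AUC ratio of epimer to parent calculated.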

Rattus norvegicus [33] = experiment: Metabolic epimerization in Sprague-Dawley rat assessed as formation of [R]-2-((1S,2S,4R)-bicyclo[2.2.1]heptan-2-ylamino)-5-5iospropylthiazol-4(5H)-one at 10 mg/kg up to 24 hrs by LC-MS/MS analysis; conditions: in vivo

Sequence of Cytochrome P450 2D6 (P10635 whole entry): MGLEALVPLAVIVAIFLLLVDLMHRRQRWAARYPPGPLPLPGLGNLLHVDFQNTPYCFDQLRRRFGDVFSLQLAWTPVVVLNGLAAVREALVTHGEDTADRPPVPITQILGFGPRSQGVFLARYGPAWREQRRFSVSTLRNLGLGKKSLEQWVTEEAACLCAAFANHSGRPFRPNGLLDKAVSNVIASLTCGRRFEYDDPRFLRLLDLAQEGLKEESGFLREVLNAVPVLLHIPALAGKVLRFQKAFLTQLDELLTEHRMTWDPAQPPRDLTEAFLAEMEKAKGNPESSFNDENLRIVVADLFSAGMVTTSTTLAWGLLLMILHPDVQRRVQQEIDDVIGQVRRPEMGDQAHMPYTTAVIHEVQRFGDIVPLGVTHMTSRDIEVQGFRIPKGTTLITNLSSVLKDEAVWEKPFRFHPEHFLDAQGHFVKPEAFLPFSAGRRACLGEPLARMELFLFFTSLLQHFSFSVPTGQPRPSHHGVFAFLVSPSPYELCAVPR
Sequence of Cytochrome P450 2C19 (P33261 whole entry): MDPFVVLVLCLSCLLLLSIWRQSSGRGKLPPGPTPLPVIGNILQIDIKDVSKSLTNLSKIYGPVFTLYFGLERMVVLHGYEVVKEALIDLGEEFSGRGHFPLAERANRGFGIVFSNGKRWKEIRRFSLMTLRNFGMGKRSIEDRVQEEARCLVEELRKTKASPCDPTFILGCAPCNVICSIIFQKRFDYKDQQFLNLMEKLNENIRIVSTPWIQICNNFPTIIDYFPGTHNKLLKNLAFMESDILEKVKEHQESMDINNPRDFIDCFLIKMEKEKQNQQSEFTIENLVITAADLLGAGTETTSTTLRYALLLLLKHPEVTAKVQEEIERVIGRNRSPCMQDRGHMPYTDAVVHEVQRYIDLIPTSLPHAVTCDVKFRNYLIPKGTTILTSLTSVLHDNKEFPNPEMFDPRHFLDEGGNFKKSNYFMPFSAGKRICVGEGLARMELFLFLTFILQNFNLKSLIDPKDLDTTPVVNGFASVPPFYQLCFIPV
Sequence of Cytochrome P450 2C9 (P11712 whole entry): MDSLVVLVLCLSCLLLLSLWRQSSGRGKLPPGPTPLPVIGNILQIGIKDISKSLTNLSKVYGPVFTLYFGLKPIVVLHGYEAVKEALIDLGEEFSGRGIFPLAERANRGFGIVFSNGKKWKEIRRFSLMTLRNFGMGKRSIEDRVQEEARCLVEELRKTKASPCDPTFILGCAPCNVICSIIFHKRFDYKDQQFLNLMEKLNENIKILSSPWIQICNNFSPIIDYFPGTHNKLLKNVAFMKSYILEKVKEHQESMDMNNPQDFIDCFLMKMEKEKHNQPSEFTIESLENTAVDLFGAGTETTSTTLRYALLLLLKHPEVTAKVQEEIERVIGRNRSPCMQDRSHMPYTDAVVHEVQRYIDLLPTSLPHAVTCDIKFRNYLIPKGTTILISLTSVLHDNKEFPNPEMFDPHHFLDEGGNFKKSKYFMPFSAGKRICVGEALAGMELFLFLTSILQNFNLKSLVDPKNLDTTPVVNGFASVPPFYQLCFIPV
Sequence of Cytochrome P450 3A4 (P08684 whole entry): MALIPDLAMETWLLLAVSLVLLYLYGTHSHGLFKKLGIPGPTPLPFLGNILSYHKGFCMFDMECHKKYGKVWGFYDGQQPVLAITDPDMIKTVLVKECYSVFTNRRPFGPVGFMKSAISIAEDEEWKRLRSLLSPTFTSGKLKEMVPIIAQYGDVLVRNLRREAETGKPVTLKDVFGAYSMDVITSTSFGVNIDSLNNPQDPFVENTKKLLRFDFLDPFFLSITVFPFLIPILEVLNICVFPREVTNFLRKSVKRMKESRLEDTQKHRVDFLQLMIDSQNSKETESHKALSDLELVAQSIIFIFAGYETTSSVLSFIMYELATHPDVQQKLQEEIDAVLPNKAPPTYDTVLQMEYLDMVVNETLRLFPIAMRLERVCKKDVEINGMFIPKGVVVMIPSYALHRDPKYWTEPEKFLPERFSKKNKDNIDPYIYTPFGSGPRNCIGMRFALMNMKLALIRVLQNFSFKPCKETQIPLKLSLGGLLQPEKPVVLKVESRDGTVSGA

## CC(C)[C@]1(C)SC(N[C@H]2C[C@@H]3CC[C@H]2C3)=NC1=O
[1]
  bioavailability: 34%
[2]
  bioavailability: 50%
[3]
  clearance: 31.5 mL/min/kg
Mus musculus [4]
  Activity: Active
Cytochrome P450 2D6
  IC50: > 15 µM
[5]
  Vd: 1.02 L/kg
[6]
  clearance: 22.7 mL/min/kg
Mus musculus [7]
  inhibition in vivo at 15 mg/kg: 36%
[8]
  IC50: > 10 µM
[9]
  Vd: 0.98 L/kg
Mus musculus [10]
  inhibition in vivo at 50 mg/kg: 39%
Mus musculus [11]
  inhibition: Dose-dependent effect
[12]
  half-life: 8.1 h
[13]
  Vd: 1 L/kg
Cytochrome P450 1A2
  IC50: > 15 µM
[14]
  Km: > 100 µM
Mus musculus [15]
  inhibition in vivo at 5 mg/kg: 33%
Cytochrome P450 2C9
  IC50: > 15 µM
Mus musculus [16]
  inhibition in vivo at 5 mg/kg: 10%
Mus musculus [17]
  inhibition in vivo at 50 mg/kg: 47%
[18]
  clearance: 52.7 mL/min/kg
Mus musculus [19]
  inhibition: Active
[20]
  clearance: 15.7 mL/min/kg
Glucocorticoid receptor
  IC50: > 10 µM
[21]
  bioavailability: 54%
Cytochrome P450 2C19
  IC50: > 15 µM
Mus musculus [22]
  inhibition in vivo at 15 mg/kg: 55%
Mus musculus [23]
  inhibition: Active
Cytochrome P450 3A4
  IC50: > 15 µM
[24]
  bioavailability: 7%
[25]
  half-life: 15.6 h
[26]
  half-life: 0.6 h
[27]
  half-life: 41.5 h

## CN(CCOc1ccc(CC2SC(=O)NC2=O)cc1)c1ccccn1 (centres undefined)
Mus musculus [28]
  Activity: inactive
Mus musculus [29]
  inhibition: inactive
Mus musculus [30]
  inhibition: Active
Mus musculus [31]
  inhibition: Active

## CC(C)[C@@H]1SC(N[C@H]2C[C@@H]3CC[C@H]2C3)=NC1=O
Rattus norvegicus [32]
  Activity: 39%
Rattus norvegicus [33]
  Activity: 39%
